Test results published in PubChem BioAssay.
Calls of active or inactive are those of the source.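 How the source made its calls, unless noted: active means viability at or below 30% in both replicate assays; inconclusive means viability at or below 30% in just one of the two assays; inactive means the rest.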

Columns and labels:
[1] = reducers of endogenous Her2 protein level, primary screen, SKBR3 breast tumor cells, AlphaScreen, ATP viability (AID 461;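 active means Her2 level under about 52% in both replicate screens, with viability over 70% of control, limit read from the data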;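 on Her2 level: lower value means less Her2 protein in the cells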;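 on viability: percent of carrier control wells set as 100% viability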); details: 18-24 h, measured here: SKBR3 viability, ATP luminescence, at 10 µM
[2] = biological target: Receptor tyrosine-protein kinase erbB-2 (Homo sapiens) (UniProt P04626); assay: as above; details: 18-24 h, at 10 µM, stronger effect = lower value
[3] = SK-BR-3 cell growth inhibitors, pilot screen, 24 h, human (AID 572;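 active means viability at or below 10% of carrier control in both of two separate runs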;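 further: compound exposure lasted between 18 and 24 h rather than exactly 24 h; 100% = carrier-treated control wells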); details: SK-BR-3 viability, CellTiter-Glo luminescence, at 10 µM, stronger effect = lower value
[4] = HUVEC growth inhibition – cell-based, human, primary screen (AID 575); details: HUVEC proliferation, CellTiter-Glo luminescence, 72 h; at 10 µM; stronger effect = lower value;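 further: 100% = median of untreated cell wells with 0.1% DMSO on each plate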
In short: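 Test system: primary human umbilical vein endothelial cells; medium: endothelial basal medium with 2% FBS plus growth supplements; dosing: 10 µM compound only; times: 72 h treatment at 37 °C; signal: CTG luminescence; read-out: % viability relative to median vehicle-well signal on each plate; control set: vehicle and MePR control wells; plate: 384-well, collagen-coated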

[5] = growth inhibitors of H69AR lung tumor, primary screen, human, duplicate replicates (AID 580;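 active means viability at or under a set limit in both replicates, limit being median viability minus 3 SD, cut at about 48% in these data, passing the limit was not always enough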;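 further: 100% = mean luminescence of untreated wells and 0% = no signal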); details: H69AR lung tumor cells viability, ATP luminescence, 72 h; at 10 µM; stronger effect = lower value
[6] = reversal of MRP1-mediated doxorubicin resistance, pilot screen, H69AR cells, doxorubicin co-treatment (AID 601;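 active means viability loss from added drug above about 55%, and viability with drug at most 40%, in both replicates, limit read from the data, passing the limit was not always enough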); details: CellTiter-Glo, 72 h, at 10 µM; for differential viability (reversal): stronger effect = higher value
[7] = 384-well plate pilot, post-Golgi transport modulator project, inhibition of yeast transport mutant growth (AID 636; in the data active means inhibition above about 31%); details: absorbance 615 nm, about 18 h, stronger effect = higher value
[8] = growth suppression of yeast trafficking mutant, preliminary HTS, modulators of trafficking downstream of Golgi apparatus project, 1536-format plate, OD 615 nm (AID 637; in the data active means inhibition above about 30%); details: yeast transport mutant growth, absorbance 615 nm, 18 h; stronger effect = higher value
[9] = H69AR cells + 2 uM doxorubicin, measured here: viability with 2 uM doxorubicin, stronger effect = lower value
[10] = H69AR cells, compound alone cytotoxicity

Sequence of Receptor tyrosine-protein kinase erbB-2 (Homo sapiens) (P04626 whole entry, looked up): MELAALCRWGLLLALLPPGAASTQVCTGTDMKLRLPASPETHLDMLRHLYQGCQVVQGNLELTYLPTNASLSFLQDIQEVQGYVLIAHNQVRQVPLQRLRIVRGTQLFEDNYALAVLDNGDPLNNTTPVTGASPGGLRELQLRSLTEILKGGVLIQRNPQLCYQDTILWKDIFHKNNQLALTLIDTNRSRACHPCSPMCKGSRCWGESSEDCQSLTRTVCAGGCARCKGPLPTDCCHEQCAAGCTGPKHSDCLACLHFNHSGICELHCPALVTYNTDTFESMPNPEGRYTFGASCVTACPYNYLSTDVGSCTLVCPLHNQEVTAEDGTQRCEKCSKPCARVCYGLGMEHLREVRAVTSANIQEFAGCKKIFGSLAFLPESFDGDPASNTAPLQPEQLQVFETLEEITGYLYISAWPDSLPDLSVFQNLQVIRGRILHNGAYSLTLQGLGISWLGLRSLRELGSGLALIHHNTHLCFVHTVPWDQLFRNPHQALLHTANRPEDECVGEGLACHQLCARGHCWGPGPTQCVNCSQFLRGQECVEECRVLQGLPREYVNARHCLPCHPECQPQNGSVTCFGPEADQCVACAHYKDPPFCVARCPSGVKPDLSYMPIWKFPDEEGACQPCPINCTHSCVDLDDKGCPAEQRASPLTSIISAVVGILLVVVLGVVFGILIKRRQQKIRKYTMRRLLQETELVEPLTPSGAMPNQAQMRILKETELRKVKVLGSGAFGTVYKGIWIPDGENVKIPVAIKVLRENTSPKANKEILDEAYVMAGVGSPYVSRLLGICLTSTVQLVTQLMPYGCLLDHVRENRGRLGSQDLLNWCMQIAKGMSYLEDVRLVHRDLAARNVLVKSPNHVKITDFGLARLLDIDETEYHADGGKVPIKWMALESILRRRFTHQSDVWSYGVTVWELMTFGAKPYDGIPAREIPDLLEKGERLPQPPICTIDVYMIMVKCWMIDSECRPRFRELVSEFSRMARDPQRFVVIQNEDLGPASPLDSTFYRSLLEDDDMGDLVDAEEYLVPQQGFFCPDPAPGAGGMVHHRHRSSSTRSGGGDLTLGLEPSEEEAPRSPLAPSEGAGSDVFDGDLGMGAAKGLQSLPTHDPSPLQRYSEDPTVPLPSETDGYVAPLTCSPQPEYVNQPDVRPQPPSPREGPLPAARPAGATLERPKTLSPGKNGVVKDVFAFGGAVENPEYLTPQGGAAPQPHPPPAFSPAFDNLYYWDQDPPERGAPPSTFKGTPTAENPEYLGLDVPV

| Compound | viability [1] | Her2 level [2] | viability [3] | viability [4] | viability [5] | differential viability (reversal) ([6]; H69AR cells + 2 uM doxorubicin) | viability [6, 9] | viability [6, 10] | inhibition [7] | inhibition [8] |
| --- | --- | --- | --- | --- | --- | --- | --- | --- | --- | --- |
| Nc1ccc(-c2ccc(N)cc2C(F)(F)F)c(C(F)(F)F)c1 | 94% | 80% (inactive) | 94% (inactive) | 75.1% (inactive) | 68.6% (inactive) | -13.7% (inactive) | 82.3% | 68.6% | -0.65% (inactive) | -0.66% (inactive) |
| COC(=O)c1sccc1NC(=O)c1csc(C)c1 | 87% | 20% (active) | 87% (inactive) | 60.8% (inactive) | 69.1% (inactive) | 2.06% (inactive) | 67.1% | 69.1% | -3.64% (inactive) | -0.66% (inactive) |
| O=C(CN1C(=O)C2CC=C(Cl)CC2C1=O)Nc1ccc(C(=O)O)cc1 (stereo not given) | 127% | 101% (inactive) | 127% (inactive) | 99.1% (inactive) | 94.7% (inactive) | -0.64% (inactive) | 95.4% | 94.7% | -3.55% (inactive) | -0.16% (inactive) |
| Cn1c(CCNC(=O)c2ccco2)nc2cc(NC(=O)C3CCCCC3)ccc21 | 101% | 114% (inactive) | 101% (inactive) | 78.3% (inactive) | 84.5% (inactive) | 2.02% (inactive) | 82.5% | 84.5% | -8.49% (inactive) | -1.59% (inactive) |
| COc1ccc(CCn2c(NCCCN3CCOCC3)nc3c2c(=O)[nH]c(=O)n3C)cc1 | 84.5% | 86% (inactive) | 84.5% (inactive) | 76.6% (inactive) | 87.3% (inactive) | 0.365% (inactive) | 86.9% | 87.3% | 4.13% (inactive) | 30.3% (active) |
| CN(Cc1cccs1)C(=O)CCc1ccc(S(=O)(=O)N2CCOCC2)cc1 | 97.5% | 116% (inactive) | 97.5% (inactive) | 111% (inactive) | 87.4% (inactive) | -10.2% (inactive) | 97.6% | 87.4% | -5.06% (inactive) | -12.5% (inactive) |
| O=C(OC1CCOC1=O)c1ccc2ccccc2n1 (stereo not given) | 98.5% | 85% (inactive) | 98.5% (inactive) | 101% (inactive) | 102% (inactive) | 9.04% (inactive) | 93.4% | 102% | -6.93% (inactive) | 1.75% (inactive) |
| CC(C)[C@H](NC(=O)OC(C)(C)C)c1nnc(SCc2cccc(F)c2)o1 | 90% | 120% (inactive) | 90% (inactive) | 107% (inactive) | 96.4% (inactive) | -1.12% (inactive) | 97.5% | 96.4% | 0.13% (inactive) | 0% (inactive) |
| Cc1ccc(S(=O)(=O)N2CCOCC2)cc1C(=O)OCC(=O)N1CCc2ccccc2C1 | 82.5% | 87.5% (inactive) | 82.5% (inactive) | 99.9% (inactive) | 87.9% (inactive) | -7.28% (inactive) | 95.2% | 87.9% | -4% (inactive) | 2.95% (inactive) |
| CC1CC(C)CN(CCCNC(=O)COc2cc(=O)n(C)c3ccccc23)C1 (stereo not given) | 90% | 88% (inactive) | 90% (inactive) | 85.3% (inactive) | 90.7% (inactive) | 16.5% (inactive) | 74.2% | 90.7% | -3.73% (inactive) | -4.59% (inactive) |
| O=C(c1cc2cc(Cl)cc(Cl)c2oc1=O)N1CCOCC1 | 76% | 82.5% (inactive) | 76% (inactive) | 96% (inactive) | 88.4% (inactive) | 0.725% (inactive) | 87.7% | 88.4% | -6.35% (inactive) | 3.44% (inactive) |
| O=C(OCC#CCSc1nc2ccccc2s1)c1ccco1 | 88% | 90.5% (inactive) | 88% (inactive) | 74.7% (inactive) | 81.8% (inactive) | 1.8% (inactive) | 80% | 81.8% | -2.34% (inactive) | -10.8% (inactive) |
| O=C1CC(N2CCN(c3cccc(C(F)(F)F)c3)CC2)C(=O)N1c1ccccc1 (stereo not given) | 93.5% | 112% (inactive) | 93.5% (inactive) | 92.3% (inactive) | 103% (inactive) | 13% (inactive) | 90% | 103% | -2.08% (inactive) | -12.7% (inactive) |
| Cc1nnc(SCCn2c(N3CC(C)CC(C)C3)nc3c2c(=O)n(C)c(=O)n3C)s1 (stereo not given) | 106% | 99.5% (inactive) | 106% (inactive) | 93.8% (inactive) | 95.9% (inactive) | -2.37% (inactive) | 98.2% | 95.9% | 0.26% (inactive) | 24.7% (inactive) |
| COc1ccccc1CC1(C)NC(=O)N(CC(=O)Nc2cc(C)on2)C1=O (stereo not given) | 106% | 86% (inactive) | 106% (inactive) | 106% (inactive) | 92.7% (inactive) | 9.12% (inactive) | 83.6% | 92.7% | -5.81% (inactive) | 4.13% (inactive) |
| CCOC(=O)C1CCN(c2c(NCCCN(CC)c3ccccc3)c(=O)c2=O)CC1 | 83.5% | 86.5% (inactive) | 83.5% (inactive) | 91.9% (inactive) | 81.1% (inactive) | 8.21% (inactive) | 72.9% | 81.1% | -1.18% (inactive) | 0.18% (inactive) |
